Measurements from the M2OR odorant receptor database.

Tests used:
Conditions in all cases: stereoisomer not certain
OR5P3 (Homo sapiens) = molecular target: T1, OR5P3 (Homo sapiens) (UniProt Q8WZ94)
T1 sequence (whole entry): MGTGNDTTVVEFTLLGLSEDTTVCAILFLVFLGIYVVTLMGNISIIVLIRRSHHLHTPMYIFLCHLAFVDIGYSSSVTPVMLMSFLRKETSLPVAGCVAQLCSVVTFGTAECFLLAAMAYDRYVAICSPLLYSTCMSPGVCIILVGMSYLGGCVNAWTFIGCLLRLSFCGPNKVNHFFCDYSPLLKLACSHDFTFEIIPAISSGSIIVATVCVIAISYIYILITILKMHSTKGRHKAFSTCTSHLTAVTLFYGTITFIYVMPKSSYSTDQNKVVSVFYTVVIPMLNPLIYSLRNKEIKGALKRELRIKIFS
How it was run: (§1)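 Each entry records the cell line, G-protein, co-transfected protein and tags used. Methods varied with the source, often transient luciferase assays in mammalian cell lines. A receptor–molecule pair is called responsive (active) if the original authors judged its signal statistically different from baseline and non-responsive (inactive) otherwise.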

OR5T1 (Homo sapiens) = OR5T1 (Homo sapiens) (UniProt Q8NG75)
How it was run: as §1

OR5T2 (Homo sapiens) = OR5T2 (Homo sapiens) (UniProt Q8NGG2)
How it was run: as §1

OR5T3 (Homo sapiens) = OR5T3 (Homo sapiens) (UniProt Q8NGG3)
How it was run: as §1

OR5V1 (Homo sapiens) = OR5V1 (Homo sapiens) (UniProt Q9UGF6)
How it was run: as §1

OR5W2 (Homo sapiens) = OR5W2 (Homo sapiens) (UniProt Q8NH69)
How it was run: as §1

OR5P3 L301R = system: OR5P3 L301R
How it was run: as §1

OR5R1 C122R S128G F184L = system: OR5R1 C122R S128G F184L
How it was run: as §1

OR5T2 S4G = system: OR5T2 S4G
How it was run: as §1

OR5W2 R189C = system: OR5W2 R189C
How it was run: as §1

Measured: odorant receptor agonist call

OR5W2 (Homo sapiens), sequence (Q8NH69 whole entry): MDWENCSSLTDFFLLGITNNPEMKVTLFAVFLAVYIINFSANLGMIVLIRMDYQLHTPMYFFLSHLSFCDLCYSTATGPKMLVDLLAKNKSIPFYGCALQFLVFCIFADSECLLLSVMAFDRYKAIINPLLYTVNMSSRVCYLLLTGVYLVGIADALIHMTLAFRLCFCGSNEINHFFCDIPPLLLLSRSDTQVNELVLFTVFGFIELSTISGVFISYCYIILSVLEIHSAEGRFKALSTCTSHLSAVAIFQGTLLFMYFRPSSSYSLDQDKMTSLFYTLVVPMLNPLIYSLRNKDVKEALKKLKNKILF
OR5T3 (Homo sapiens), sequence (Q8NGG3 whole entry): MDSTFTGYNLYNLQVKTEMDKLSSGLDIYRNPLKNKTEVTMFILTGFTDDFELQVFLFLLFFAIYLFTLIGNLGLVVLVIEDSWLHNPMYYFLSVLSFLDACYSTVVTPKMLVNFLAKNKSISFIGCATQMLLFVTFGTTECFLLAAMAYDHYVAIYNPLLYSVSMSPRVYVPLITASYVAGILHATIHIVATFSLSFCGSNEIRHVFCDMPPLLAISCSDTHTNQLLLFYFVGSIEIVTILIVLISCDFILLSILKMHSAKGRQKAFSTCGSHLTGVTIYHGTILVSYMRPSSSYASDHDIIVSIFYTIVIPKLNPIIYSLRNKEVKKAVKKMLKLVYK
OR5V1 (Homo sapiens), sequence (Q9UGF6 whole entry): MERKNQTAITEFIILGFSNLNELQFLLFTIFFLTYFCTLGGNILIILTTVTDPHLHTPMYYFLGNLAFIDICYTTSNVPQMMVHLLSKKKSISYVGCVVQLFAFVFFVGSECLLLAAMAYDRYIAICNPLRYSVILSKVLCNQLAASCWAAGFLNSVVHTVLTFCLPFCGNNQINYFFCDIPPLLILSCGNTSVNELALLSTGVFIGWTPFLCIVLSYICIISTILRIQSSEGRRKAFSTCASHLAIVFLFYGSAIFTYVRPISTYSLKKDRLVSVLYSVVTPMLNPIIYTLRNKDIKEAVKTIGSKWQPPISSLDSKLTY
OR5T2 (Homo sapiens), sequence (Q8NGG2 whole entry): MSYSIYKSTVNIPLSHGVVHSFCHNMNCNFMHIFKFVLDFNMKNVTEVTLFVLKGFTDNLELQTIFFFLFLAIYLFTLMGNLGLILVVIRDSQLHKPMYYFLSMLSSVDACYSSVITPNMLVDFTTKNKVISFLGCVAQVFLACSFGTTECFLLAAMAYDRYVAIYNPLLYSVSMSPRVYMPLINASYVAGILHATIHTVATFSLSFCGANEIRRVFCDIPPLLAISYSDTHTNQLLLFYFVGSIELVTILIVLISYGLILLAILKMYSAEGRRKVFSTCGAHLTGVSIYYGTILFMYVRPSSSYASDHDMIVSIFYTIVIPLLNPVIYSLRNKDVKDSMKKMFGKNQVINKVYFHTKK
OR5T1 (Homo sapiens), sequence (Q8NG75 whole entry): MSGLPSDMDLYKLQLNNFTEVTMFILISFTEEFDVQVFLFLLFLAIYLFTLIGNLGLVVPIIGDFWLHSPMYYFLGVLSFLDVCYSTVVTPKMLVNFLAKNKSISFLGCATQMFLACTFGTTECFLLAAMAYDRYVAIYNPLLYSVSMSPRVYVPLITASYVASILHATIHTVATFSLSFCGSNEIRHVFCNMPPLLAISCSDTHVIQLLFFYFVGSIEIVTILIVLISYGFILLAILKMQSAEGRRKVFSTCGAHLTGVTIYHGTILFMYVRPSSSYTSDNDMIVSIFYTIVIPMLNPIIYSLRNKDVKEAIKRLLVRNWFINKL
OR5W2 R189C, sequence (as listed by the source, stated change not applied): as the sequence (Q8NH69 whole entry) above, with R189C counted along it
OR5T2 S4G, sequence (as listed by the source): as the sequence (Q8NGG2 whole entry) above, with S4G counted along it
OR5P3 L301R, sequence (as listed by the source, stated change not applied): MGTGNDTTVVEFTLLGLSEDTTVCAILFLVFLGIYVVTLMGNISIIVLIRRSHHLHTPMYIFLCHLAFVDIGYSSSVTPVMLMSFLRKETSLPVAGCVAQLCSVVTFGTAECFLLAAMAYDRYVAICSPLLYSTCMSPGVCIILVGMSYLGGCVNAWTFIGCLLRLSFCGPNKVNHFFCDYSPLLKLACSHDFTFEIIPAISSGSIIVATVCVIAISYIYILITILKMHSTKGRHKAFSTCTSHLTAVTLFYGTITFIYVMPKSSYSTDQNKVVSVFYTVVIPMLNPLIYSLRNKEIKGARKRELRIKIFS

Cc1c([N+](=O)[O-])c(C)c([N+](=O)[O-])c(C(C)(C)C)c1[N+](=O)[O-]
inactive: OR5P3 (Homo sapiens) | OR5T1 (Homo sapiens) | OR5T2 (Homo sapiens) | OR5T3 (Homo sapiens) | OR5V1 (Homo sapiens) | OR5W2 (Homo sapiens)

C=CCc1ccccc1
inactive: OR5P3 (Homo sapiens)

C=CCOC(=O)Cc1ccccc1
inactive: all assays above

CCC1CCC(=O)O1 (centres undefined)
inactive: OR5P3 (Homo sapiens)

O=c1cc(O)c2ccccc2o1
inactive: OR5P3 (Homo sapiens)
